One data set concerns HIV-1Ba-L. Briefly: In vitro antiviral MAGI assay. It is filed as cell-based. To be noted: read-out: IC50 for inhibition of virus replication, MAGI CCR5 cells, 48 h, β-galactosidase read-out (Gal-screen), triplicate. The method in brief:
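MAGI CCR5 cells are HeLa-derived, express CXCR4, CD4 and CCR5, and carry an HIV-1 LTR–β-galactosidase reporter. Cells were plated at 1 × 10^4 per well and adhered overnight at 37 °C. Medium was replaced with the compound range (up to 10 nM), then HIV-1Ba-L was added. After 48 h, lysates were read with Gal-screen and expressed as % of the no-compound blank. Tested in triplicate with unmodified-peptide and capped-XTEN controls.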

Another data set is described as follows: Dynamic light scattering. It is filed as physicochemical. To be noted: DLS at stock concentration, 15 measurements, regularization fit. The method in brief: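 Samples were spun 15 min at 18 000 g and measured at stock concentration at 100% laser power until intensity readings were consistent. 15 measurements per sample gave the size distribution by regularization fit. Effective radius and aggregation by intensity and by mass were reported. Controls were maleimide-capped XTEN (negative) and BSA (positive), with BSA re-measured after 10 min at 80 °C and 5 min on ice.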

The conditions of data set [1]: dosed in rats; cited from earlier work.
Data set [2] is classed as physicochemical. Conditions: as E13; dimer peak of the precursor before conjugation. The method in brief: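 Vydac C4 column (5 μm, 300 Å, 4.6 × 150 mm), ambient temperature, 1 mL/min. Equilibrated at 5% B, then a linear gradient of 5–50% B over 45 min. 20 μg protein injected. Absorbance read at 214 nm. The thiol-XTEN precursor was run before conjugation.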

As usually defined, the IC50 is the concentration at which inhibition is half-maximal. On to Enfuvirtide, for which the IC50 in the data set with HIV-1Ba-L amounted to 0.38 nM.

Regarding “BSA (heat treated): heat-treated BSA, positive control for aggregation in DLS”, in the data set “Dynamic light scattering”, the aggregation by intensity amounted to 92.2% and the aggregation by mass is 28%.

Regarding “BSA (not heat treated): BSA (Fermentas), DLS control before heat treatment”, in the data set “Dynamic light scattering”, the aggregation by intensity was 0% and the aggregation by mass came out at 0%.

As to enfuvirtide, the half-life in rats in data set [1] is given as 2.8 h.

For “SAGSPTPGTSESATPESGPGSEPATSGSETPGTSESATPESGPGSEPATSGSETPGTSESATPESGPGTSTEPSEGSAPGTSESATPESGPGSPAGSPTSTEEGSPAGSPTSTEEGSPAGSPTSTEEGTSESATPESGPGTSTEPSEGSAPGTSESATPESGPGSEPATSGSETPGTSESATPESGPGSEPATSGSETPGTSESATPESGPGTSTEPSEGSAPGSPAGSPTSTEEGTSESATPESGPGSEPATSGSETPGTSESATPESGPGSPAGSPTSTEEGSPAGSPTSTEEGTSTEPSEGSAPGTSESATPESGPGTSESATPESGPGTSESATPESGPGSEPATSGSETPGSEPATSGSETPGSPAGSPTSTEEGTSTEPSEGSAPGTSTEPSEGSAPGSEPATSGSETPTAEAAGCGTAEAASASR [XTEN-1]”, the “C4 RPC retention time of suspected disulfide-bonded dimer” value in data set [2] is 21.2 min.

The values above are taken from article PMC4157762 (Bioconjugate Chemistry, 2014).
